Test results taken from ChEMBL document CHEMBL1128487, “Reduced-size antagonists of luteinizing hormone-releasing hormone active in vitro” (1995).
Square brackets hold non-standard residues; d marks the D form. Peptide text beside a SMILES is read from it. 2Nal = N[C@@H](Cc1ccc2ccccc2c1)C(=O)O

How the values were obtained:
[1] = biological target: T1, Gonadotropin-releasing hormone receptor (Rattus norvegicus) (UniProt P30969); experiment: In vitro inhibition of LH release was determined in rat pituitary cells at a dose of 10 ug of analogue and 1 ng of LHRH; type: functional, cell-based; conditions: Pituitary gland cell
T1 sequence (whole entry): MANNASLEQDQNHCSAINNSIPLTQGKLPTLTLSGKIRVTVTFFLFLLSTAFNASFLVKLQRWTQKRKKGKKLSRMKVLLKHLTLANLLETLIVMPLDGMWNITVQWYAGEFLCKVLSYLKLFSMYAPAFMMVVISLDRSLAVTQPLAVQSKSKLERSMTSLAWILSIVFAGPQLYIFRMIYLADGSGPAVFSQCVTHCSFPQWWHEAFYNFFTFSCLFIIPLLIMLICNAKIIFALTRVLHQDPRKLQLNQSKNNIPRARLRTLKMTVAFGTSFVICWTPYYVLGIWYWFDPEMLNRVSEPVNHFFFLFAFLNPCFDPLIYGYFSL
Procedure, shortened: (§1)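 Anterior pituitaries from female Sprague-Dawley rats (240-260 g, 18 rats) were minced and dispersed in Gey's solution with trypsin, DNase I and LBBI. Cells were plated in DMEM with 0.45% glucose, 25 mM HEPES, serum, T and 100 nM dexamethasone at about 3.0 × 10^5 cells/mL and cultured 4 days at 37 °C in 8% CO2. Cells were then exposed to antagonist plus 1 ng LHRH in Gey's solution with 0.3% glucose for 2 h. LH in the medium was measured by RIA as ng/mL of RP-3.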

[2] = species on record: Rattus norvegicus; experiment: In vitro inhibition of LH release in rat pituitary cells at a dose of 1 ng LHRH in absence of the compound.; type: functional, Pituitary gland cell; set-up: unit: ng/mL; procedure, shortened: as §1
[3] = biological target: T1, Gonadotropin-releasing hormone receptor (Rattus norvegicus); experiment: In vitro inhibition of LH release in rat pituitary cells at a dose of 1 ug of analogue and 1 ng of LHRH.; type: functional, cell-based; conditions: Pituitary gland cell; procedure, shortened: as §1
[4] = biological target: T1, Gonadotropin-releasing hormone receptor (Rattus norvegicus); experiment: In vitro inhibition of LH release determined in rat pituitary cells at a dose of 3 ug of analogue and 1 ng of LHRH; type: functional, cell-based; conditions: Pituitary gland cell; procedure, shortened: as §1
[5] = biological target: T1, Gonadotropin-releasing hormone receptor (Rattus norvegicus); experiment: In vitro inhibition of LH release was determined in rat pituitary cells at a dose of 30 ug of analogue and 1 ng of LHRH; type: functional, cell-based; conditions: Pituitary gland cell; procedure, shortened: as §1
[6] = biological target: T1, Gonadotropin-releasing hormone receptor (Rattus norvegicus); experiment: In vitro inhibition of LH release was determined in rat pituitary cells at a dose of 100 ug of analogue and 1 ng of LHRH; type: functional, cell-based; conditions: Pituitary gland cell; procedure, shortened: as §1
[7] = biological target: T1, Gonadotropin-releasing hormone receptor (Rattus norvegicus); experiment: In vitro antagonistic activity against LH release in rat pituitary cells for control.; type: functional, cell-based; conditions: Pituitary gland cell; procedure, shortened: as §1
[8] = biological target: T1, Gonadotropin-releasing hormone receptor (Rattus norvegicus); experiment: In vitro inhibition of LH release was determined in rat pituitary cells at a dose of 0.3 ug of analogue and 1 ng of LHRH; type: functional, cell-based; conditions: Pituitary gland cell; procedure, shortened: as §1
[9] = biological target: T1, Gonadotropin-releasing hormone receptor (Rattus norvegicus); experiment: In vitro inhibition of LH release was determined in rat pituitary cells at a dose of 0.03 ug of analogue and 1 ng of LHRH; type: functional, cell-based; conditions: Pituitary gland cell; procedure, shortened: as §1
[10] = biological target: T1, Gonadotropin-releasing hormone receptor (Rattus norvegicus); experiment: In vitro inhibition of LH release was determined in rat pituitary cells at a dose of 0.1 ug of analogue and 1 ng of LHRH; type: functional, cell-based; conditions: Pituitary gland cell; procedure, shortened: as §1

| SMILES | Activity [1] | Activity [3] | Activity [4] | Activity [5] | Activity [6] | Activity [7] | Activity [8] | Activity [9] | Activity [10] | Activity [2] |
| --- | --- | --- | --- | --- | --- | --- | --- | --- | --- | --- |
| CC(=O)N[C@@H](Cc1ccc2ccccc2c1)C(=O)NC(CCCCNC(=O)c1ccccn1)C(=O)N[C@@H](CCCCNC(=O)c1ccccn1)C(=O)NC(CCCN=C(N)N)C(=O)NC(C)C(N)=O (stereo in doubt) | 142 | 145 | 158 | 105 | 64 | 2.3 |  |  |  | 156 |
| CCNC(=O)[C@@H]1CCCN1C(=O)[C@H](CC(C)C)NC(=O)[C@H](Cc1ccc2ccccc2c1)NC(=O)[C@H](Cc1ccc(O)cc1)NC(=O)[C@H](CO)NC(=O)[C@H](Cc1ccc2ccccc2c1)NC(C)=O (Ac-[2Nal]SY[2Nal]LP-NHEt) | 55 | 155 | 151 | 11 |  | 3.1 | 148 |  |  | 145 |
| CCNC(=O)[C@@H]1CCCN1C(=O)[C@H](CCCN=C(N)N)NC(=O)[C@H](CC(C)C)NC(=O)[C@@H](Cc1c[nH]c2ccccc12)NC(=O)[C@H](Cc1ccc(O)cc1)NC(=O)[C@H](CO)NC(=O)[C@@H](Cc1ccc2ccccc2c1)NC(C)=O |  | 2 |  |  |  | 2.1 | 10 | 85 | 40 | 149 |
| CCNC(=O)[C@@H]1CCCN1C(=O)[C@H](Cc1ccc2ccccc2c1)NC(C)=O (Ac-[2Nal]-Pro-NHEt) | 101 | 135 | 141 | 59 | 14 | 3.1 |  |  |  | 145 |
| CC(=O)N[C@H](Cc1ccc2ccccc2c1)C(=O)N[C@@H](CO)C(=O)N[C@@H](Cc1ccc(O)cc1)C(=O)N[C@H](CCCCNC(=O)c1ccccn1)C(=O)N[C@@H](CC(C)C)C(=O)N[C@@H](CCCN=C(N)N)C(=O)N1CCC[C@H]1C(=O)N[C@H](C)C(N)=O |  | 67 | 29 |  |  | 6.3 | 154 |  | 201 | 241 |
| CC(=O)N[C@@H](Cc1ccc2ccccc2c1)C(=O)N[C@@H](C)C(N)=O (Ac-[2Nal]-Ala-NH2) | 124 | 148 | 153 | 88 | 16 | 3.5 |  |  |  | 153 |
| CCNC(=O)[C@@H]1CCCN1C(=O)[C@H](CCCCNC(C)C)NC(=O)[C@H](CC(C)C)NC(=O)[C@@H](CCCCNC(=O)c1ccccn1)NC(=O)[C@H](Cc1ccc(O)cc1)NC(=O)[C@H](CO)NC(=O)[C@@H](Cc1ccc2ccccc2c1)NC(C)=O |  |  |  |  |  |  |  |  |  | 151 |
| CCNC(=O)[C@@H]1CCCN1C(=O)[C@H](CCCCNC(C)C)NC(=O)[C@H](CC(C)C)NC(=O)[C@H](CCCCNC(=O)c1ccccn1)NC(=O)[C@H](Cc1ccc(O)cc1)NC(=O)[C@H](CO)NC(=O)[C@H](Cc1ccc2ccccc2c1)NC(C)=O |  | 118 |  |  |  | 3.5 | 157 | 194 | 200 |  |
| CC(=O)N[C@H](Cc1ccc2ccccc2c1)C(=O)N[C@@H](CO)C(=O)N[C@@H](Cc1ccc(O)cc1)C(=O)N[C@H](Cc1cccnc1)C(=O)N[C@@H](CC(C)C)C(=O)N[C@@H](CCCN=C(N)N)C(=O)N1CCC[C@H]1C(=O)N[C@H](C)C(N)=O |  |  |  |  |  |  |  |  |  | 251 |
| CC(=O)N[C@@H](Cc1ccc2ccccc2c1)C(=O)N[C@@H](CO)C(=O)N[C@@H](Cc1ccc(O)cc1)C(=O)N[C@@H](Cc1cccnc1)C(=O)N[C@@H](CC(C)C)C(=O)N[C@@H](CCCN=C(N)N)C(=O)N1CCC[C@H]1C(=O)N[C@H](C)C(N)=O |  | 33 | 11 |  |  | 4.8 | 72 |  | 112 |  |
| CCNC(=O)[C@@H]1CCCN1C(=O)[C@H](CCCN=C(N)N)NC(=O)[C@H](CC(C)C)NC(=O)[C@@H](Cc1cccnc1)NC(=O)[C@H](Cc1ccc(O)cc1)NC(=O)[C@H](CO)NC(=O)[C@@H](Cc1ccc2ccccc2c1)NC(C)=O |  | 34 | 14 |  |  | 9 | 69 |  | 134 | 279 |
| CC(C)C[C@H](NC(=O)C(Cc1ccc2ccccc2c1)NC(=O)[C@H](Cc1ccc(O)cc1)NC(=O)[C@H](CO)NC(=O)[C@H](Cc1cccnc1)NC(=O)[C@H](Cc1ccc(Cl)cc1)NC(=O)[C@@H]1CCC(=O)N1)C(=O)N[C@@H](CCCN=C(N)N)C(=O)N1CCC[C@H]1C(=O)N[C@H](C)C(N)=O (stereo in doubt) |  | 149 |  |  |  | 3.8 | 170 | 165 | 158 | 132 |
| CC(=O)N[C@@H](Cc1ccc(Cl)cc1)C(=O)N[C@@H](Cc1cccnc1)C(=O)N[C@@H](CO)C(=O)N[C@@H](Cc1ccc(O)cc1)C(=O)NC(Cc1ccc2ccccc2c1)C(=O)N[C@@H](CC(C)C)C(=O)N[C@@H](CCCN=C(N)N)C(=O)N1CCC[C@H]1C(=O)N[C@H](C)C(N)=O (stereo in doubt) |  | 145 | 77 |  |  | 3.5 | 152 | 152 | 165 | 151 |
| CCNC(=O)[C@@H]1CCCN1C(=O)[C@H](CCCN=C(N)N)NC(=O)[C@H](CC(C)C)NC(=O)[C@@H](CCCCNC(=O)c1ccccn1)NC(=O)[C@H](CCCCNC(=O)c1ccccn1)NC(=O)[C@H](CO)NC(=O)[C@@H](Cc1ccc2ccccc2c1)NC(C)=O |  |  |  |  |  |  |  |  |  | 149 |
| CC(=O)NC(Cc1ccc2ccccc2c1)C(=O)N[C@@H](CO)C(=O)N[C@@H](Cc1ccc(O)cc1)C(=O)NC(Cc1ccc2ccccc2c1)C(=O)N[C@@H](CC(C)C)C(=O)N[C@@H](CCCCNC(C)C)C(=O)N1CCC[C@H]1C(=O)N[C@H](C)C(N)=O (stereo in doubt) |  | 55 | 23 |  |  | 2.1 | 104 | 127 | 135 | 149 |

Continued, in another order:

| Activity [1] | Activity [3] | Activity [4] | Activity [5] | Activity [6] | Activity [7] | Activity [8] | Activity [9] | Activity [10] | SMILES | Activity [2] |
| --- | --- | --- | --- | --- | --- | --- | --- | --- | --- | --- |
|  | 6 | 4 |  |  | 3.5 | 26 | 146 | 133 | CCNC(=O)[C@@H]1CCCN1C(=O)[C@H](CCCCNC(C)C)NC(=O)[C@H](CC(C)C)NC(=O)C(Cc1ccc2ccccc2c1)NC(=O)[C@H](Cc1ccc(O)cc1)NC(=O)[C@H](CO)NC(=O)C(Cc1ccc2ccccc2c1)NC(C)=O (stereo in doubt) | 148 |
|  | 50 | 45 |  |  | 3.8 | 112 |  | 157 | CC(=O)N[C@H](Cc1ccc2ccccc2c1)C(=O)N[C@@H](CO)C(=O)N[C@@H](Cc1ccc(O)cc1)C(=O)N[C@H](Cc1ccc2ccccc2c1)C(=O)N[C@@H](CC(C)C)C(=O)N[C@@H](CCCN=C(N)N)C(=O)N1CCC[C@H]1C(=O)NCC(N)=O | 132 |
|  | 8 |  |  |  | 2.1 | 27 | 108 | 72 | CCNC(=O)[C@@H]1CCCN1C(=O)C(CCCN=C(N)N)NC(=O)[C@H](CC(C)C)NC(=O)[C@H](CCCCNC(=O)c1ccccn1)NC(=O)C(CCCCNC(=O)c1ccccn1)NC(=O)[C@H](CO)NC(=O)[C@H](Cc1ccc2ccccc2c1)NC(C)=O (stereo partly specified) |  |
|  | 26 | 8 |  |  | 7.2 | 60 |  | 118 | CC(=O)N[C@H](Cc1ccc2ccccc2c1)C(=O)N[C@@H](CO)C(=O)N[C@@H](CCCCNC(=O)c1ccccn1)C(=O)N[C@H](CCCCNC(=O)c1ccccn1)C(=O)N[C@@H](CC(C)C)C(=O)N[C@@H](CCCN=C(N)N)C(=O)N1CCC[C@H]1C(=O)N[C@H](C)C(N)=O | 224 |
|  | 4 | 3 |  |  | 4.1 | 13 | 154 | 74 | CC(=O)N[C@H](Cc1ccc2ccccc2c1)C(=O)N[C@@H](CO)C(=O)N[C@@H](Cc1ccc(O)cc1)C(=O)N[C@H](Cc1ccc2ccccc2c1)C(=O)N[C@@H](CC(C)C)C(=O)N[C@@H](CCCN=C(N)N)C(=O)N1CCC[C@H]1C(N)=O | 167 |
|  | 13 | 4 |  |  | 2.3 | 37 |  | 117 | CC(=O)N[C@@H](Cc1ccc2ccccc2c1)C(=O)N[C@@H](CO)C(=O)N[C@@H](Cc1ccc2ccccc2c1)C(=O)N[C@@H](CC(C)C)C(=O)N[C@@H](CCCN=C(N)N)C(=O)N1CCC[C@H]1C(=O)N[C@@H](C)C(N)=O (Ac-[2Nal]S[2Nal]LRPA-NH2) | 155 |
